The source made the active and inactive calls. No cut-off for these calls is given here.
Assays:
[1] = Drug uptake in Plasmodium falciparum infected in human erythrocyte food vacuoles at 5 uM after 3 hrs by fluorescence microscopy; format: ADME, cell-based
Outline: (§1)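 Human erythrocyte P. falciparum culture at 1.9% parasitemia, given 5 μM compound or DMSO solvent control for 3 h at room temperature in the dark. Washed gently with PBS, placed on poly-Lys-coated coverslips and imaged directly by phase contrast and fluorescence microscopy, 100× oil objective.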

[2] = tested on: Vero; experiment: Cytotoxicity against african green monkey Vero cells after 48 hrs by MTT assay; format: cell-based; conditions: Chlorocebus sabaeus
Outline: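 Vero monkey kidney cells in DMEM with 10% FBS at 37 C, 7% CO2; seeded 15000 cells/well and adhered overnight. Log dilutions from 30 mg/mL DMSO stock, 48 h exposure. MTT at 0.5 mg/mL final for 2 h; formazan dissolved in 95% ethanol, read at 570 nm. Viability relative to DMSO-medium wells; IC50 from concentration–viability curve; doxorubicin as standard.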

[3] = Inhibition of hematin assessed as quenching fluorescence intensity at 1:1 drug-hematin ratio by UV-visible titration; format: functional; conditions: dose or concentration not given here
[4] = tested on: Nucleic Acid; experiment: Binding affinity to s(GATCCTAGGATC)2-DNA by fluorescence spectroscopy; format: nucleic-acid assay
Outline: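 Buffer 0.01 M phosphate pH 7.4, 0.1 M NaCl, 25.0 C, 1 cm quartz cuvettes. Fluorescence: excitation 339 nm, emission 450–500 nm. Dilution-corrected intensity change fitted to single-site binding for Kd; Kass taken as 1/Kd.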

[5] = Selectivity index, ratio of IC50 for african green monkey Vero cells to IC50 for chloroquine-resistant ring stage Plasmodium falciparum W2; format: toxicity, cell-based; conditions: read-out: Ratio IC50
Outline: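 Vero IC50 divided by W2 IC50. Vero: 15000 cells/well adhered overnight, then log dilutions from 30 mg/mL DMSO stock for 48 h. MTT 0.5 mg/mL final for 2 h at 37 C, formazan dissolved in 95% ethanol, A570 read against DMSO vehicle as 100% viability. W2: 48 h YOYO-1 flow-cytometric growth assay in human erythrocytes.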

[6] = Inhibition of Plasmodium falciparum falcipain 3
[7] = tested on: Plasmodium berghei; experiment: Antiplasmodial activity against GFP-expressing liver stage Plasmodium berghei sporozoites infected in human Huh-7 cells at 5 uM by fluorescence activated cell sorting based method; format: functional, organism-based
Outline: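 Huh7 human hepatoma cells infected with GFP-expressing P. berghei sporozoites, compound at 5 μM. Read-out by FACS: invasion as % GFP-positive cells 2 h after sporozoite addition; development as GFP fluorescence intensity of positive cells at 48 h. Cells trypsinized for 5 min at 37 C, then resuspended in 2% FCS/PBS before analysis.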

[8] = tested on: Nucleic Acid; experiment: Binding affinity to DNA assessed as quenching fluorescence intensity by UV-visible spectrophotometry; format: nucleic-acid assay
[9] = tested on: Plasmodium falciparum; experiment: Antiplasmodial activity against chloroquine and pyrimethamine-resistant ring stage Plasmodium falciparum V1/S infected in human red blood cells after 48 hrs; format: functional, organism-based
[10] = Drug uptake in Plasmodium falciparum infected in human erythrocyte nucleus at 5 uM after 3 hrs by fluorescence microscopy; format: ADME, cell-based; outline: as §1
[11] = Inhibition of Plasmodium falciparum falcipain 2
[12] = tested on: Plasmodium falciparum; experiment: Antiplasmodial activity against chloroquine-sensitive ring stage Plasmodium falciparum 3D7 infected in human red blood cells after 48 hrs; format: functional, organism-based; conditions: 3D7, 48 h
[13] = tested on: Heme; experiment: Binding affinity to heme by UV-visible titration
Outline: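 Hematin monomer (FPIX-OH, 10 μM) in pH 5.5 HEPES-buffered 40% DMSO v/v at 25 C, titrated with ligand from 100 μM solution until above hematin concentration. Stirred 1 min per addition; spectra 230–500 nm, Soret change at 402 nm. Absorbance dilution-corrected, nonlinear fit for Kd; Kass calculated from Kd.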

[14] = tested on: Plasmodium falciparum; experiment: Antiplasmodial activity against chloroquine-sensitive, mefloquine-resistant ring stage Plasmodium falciparum D6 infected in human red blood cells after 48 hrs; format: functional, organism-based; conditions: D6, 48 h
[15] = tested on: Plasmodium falciparum; experiment: Resistance index, ratio of IC50 for chloroquine-resistant ring stage Plasmodium falciparum W2 to IC50 for chloroquine-sensitive ring stage Plasmodium falciparum 3D7; format: functional
Outline: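 W2 IC50 divided by 3D7 IC50. Both were measured by 48 h YOYO-1 flow-cytometric growth assay on sorbitol-synchronised 1% ring-stage cultures in human erythrocytes at 37 C under 3% O2.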

[16] = tested on: Nucleic Acid; experiment: Binding affinity to s(GATCCTAGGATC)2-DNA by UV-visible spectrophotometry; format: nucleic-acid assay

| SMILES | Drug uptake [1] | IC50 [2] [nM] | inhibition [3] [%] | Ka [4] [×10⁶ /M] | selectivity ratio [5] | IC50 [6] [nM] | Activity [7] | Activity [8] [%] | IC50 [9] [nM] | Drug uptake [10] | IC50 [11] [nM] | IC50 [12] [nM] | Ka [13] [×10⁶ /M] | IC50 [14] [nM] | Ratio IC50 [15] | Ka [16] [×10⁶ /M] |
| --- | --- | --- | --- | --- | --- | --- | --- | --- | --- | --- | --- | --- | --- | --- | --- | --- |
| C[n+]1c2ccccc2c(NC2CCNCC2)c2[nH]c3ccccc3c21.[Cl-] | Active | 62000 | 60 | 0.74 | 1410 | 7900 | inactive | 20 | 60 | Active | 6390 | 23 | 0.154 | 59 | 0.7 | – |
| C[n+]1c2ccccc2cc2[n-]c3ccccc3c21.Cl [CRYPTOLEPINE HYDROCHLORIDE] | Active | 1050 | – | – | 1.4 | > 50000 | inactive | – | 259 | Active | 38000 | 424 | 0.045 | 222 | 2.9 | 0.25 |

Reference: ChEMBL document CHEMBL1671820, “Incorporation of basic side chains into cryptolepine scaffold: structure-antimalarial activity relationships and mechanistic studies” (J Med Chem, 2011)
